Legend:
[1] = system: HeLaS3 cells; conditions: cited from earlier work
[2] = system: advanced and/or refractory solid tumors; experiment: Tumor response; format: in vivo, human
[3] = system: AURKA, AURKB, BIRC5, PRC1, TACC3, DLGAP5 [DLG7], and NDC80 [KNTC2]; experiment: Gene expression PD biomarkers by quantitative RT-PCR on hair follicle RNA; format: in vivo, human; conditions: Panel 1 (MT), p < 0.05 unadjusted
[4] = system: phospho-Aurora B (pAurB) and phospho-histone H3 (pHH3); experiment: Immunohistochemistry of hair follicles and skin biopsies; format: in vivo, human; conditions: Panel 1 (MT), pre- and post-dose hair follicles and skin biopsies
Outline: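 Plucked scalp hair follicles (from at least 15 hair shafts) and skin punch biopsies were taken pre-dose and on Cycle 1 Day 2, 4 (±1) h after the third oral BID Q12hr dose. Only Panel 1 monotherapy patients were sampled. Phospho-Aurora B and phospho-histone H3 were assessed by immunohistochemistry as change from baseline.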

[5] = system: other kinases, including both Aurora B and Aurora C; conditions: cited from earlier work
[6] = Safety and tolerability; format: in vivo
[7] = Panel 2: (N = 17) MK-5108 CT with docetaxel
[8] = Crossover from Panel 1 to Panel 2 (n = 4)

O=C(O)[C@]1(Cc2cccc(Nc3nccs3)n2)CC[C@@H](Oc2cccc(Cl)c2F)CC1 [MK-5108]
apoptosis in combination with docetaxel [1]: robustly potentiated apoptosis | Partial Response ([2]; MK-5108 225 Q12hr (450 mg/day) CT, 1 patient): 5.9% | stable disease ([2]; MK-5108 CT, 7 patients): 41.2% | Progressive Disease ([2]; MK-5108 MT, 8 patients): 44.4% | stable disease ([2]; MK-5108 MT, 9 patients): 50% | best response: stable disease (patients/evaluable) ([2]; Panel 1 (MT)): 9/17 | median duration of stable disease ([2]; Panel 1 (MT)): 88 days | Partial Response ([2]; Panel 1: (N = 18) MK-5108 MT): 0 (0.0) n (%) | Progressive Disease ([2]; Panel 1: (N = 18) MK-5108 MT): 8 (44.4) n (%) | Tumor response category: Discontinued due to AE ([2]; Panel 1: (N = 18) MK-5108 MT): 1 (5.6) n (%) | stable disease ([2]; Panel 1: (N = 18) MK-5108 MT): 9 (50.0) n (%) | best response: SD (patients/evaluable) ([2]; Panel2 (CT)): 7/16 | median duration of stable disease ([2]; Panel2 (CT)): 48 days | best response: PR (patients/evaluable) ([2]; Panel2 (CT), 450 mg/day): 1/16 | Partial Response [2, 7]: 1 (5.9) n (%) | Progressive Disease [2, 7]: 8 (47.1) n (%) | Tumor response category: Discontinued due to AE [2, 7]: 1 (5.9) n (%) | stable disease [2, 7]: 7 (41.2) n (%) | complete responses ([2]; either of the treatment panels): no complete responses | genes (of seven) with significant dose-related changes in the expected direction [3]: 5 genes | change from baseline in pHH3 and pAurB (IHC) [4]: no clear dose-related increases | target specificity relative to other kinases [5]: comparatively high target specificity | Drug-related AEs by SOC: Blood and lymphatic system disorders ([6]; Crossover (N = 4)): 2 (50.0) n (%) | Drug-related AEs by SOC: Gastrointestinal disorders ([6]; Crossover (N = 4)): 1 (25.0) n (%) | Drug-related AEs by SOC: General disorders and administration site conditions ([6]; Crossover (N = 4)): 2 (50.0) n (%) | Drug-related AEs by SOC: Infections and infestations ([6]; Crossover (N = 4)): 0 (0.0) n (%) | Drug-related AEs by SOC: Investigations ([6]; Crossover (N = 4)): 1 (25.0) n (%) | Drug-related AEs by SOC: Metabolism and nutrition disorders ([6]; Crossover (N = 4)): 2 (50.0) n (%) | Drug-related AEs by SOC: Musculoskeletal and connective tissue disorders ([6]; Crossover (N = 4)): 1 (25.0) n (%) | Drug-related AEs by SOC: Nervous system disorders ([6]; Crossover (N = 4)): 1 (25.0) n (%) | Drug-related AEs by SOC: Respiratory, thoracic and mediastinal disorders ([6]; Crossover (N = 4)): 1 (25.0) n (%) | Drug-related AEs by SOC: Skin and subcutaneous tissue disorders ([6]; Crossover (N = 4)): 1 (25.0) n (%) | Drug-related AEs by SOC: Vascular disorders ([6]; Crossover (N = 4)): 0 (0.0) n (%) | Patients with drug-related AEs, highest grade: Grade 1 ([6]; Crossover (N = 4)): 1 (25.0) n (%) | Patients with drug-related AEs, highest grade: Grade 2 ([6]; Crossover (N = 4)): 0 (0.0) n (%) | Patients with drug-related AEs, highest grade: Grade 3 ([6]; Crossover (N = 4)): 1 (25.0) n (%) | Patients with drug-related AEs, highest grade: Grade 4 ([6]; Crossover (N = 4)): 1 (25.0) n (%) | Patients with no drug-related AEs ([6]; Crossover (N = 4)): 1 (25.0) n (%) | Patients with one or more drug-related AEs ([6]; Crossover (N = 4)): 3 (75.0) n (%) | Death [6, 8]: 0 n (%) | Discontinued treatment due to a drug-related AE [6, 8]: 0 n (%) | Discontinued treatment due to a drug-related SAE [6, 8]: 0 n (%) | Discontinued treatment due to an SAE [6, 8]: 0 n (%) | Discontinued treatment due to any AE [6, 8]: 0 n (%) | Patients with any AE [6, 8]: 4 (100.0) n (%) | Patients with drug-related AE [6, 8]: 3 (75.0) n (%) | Patients with no AE [6, 8]: 0 n | Patients with serious AE [6, 8]: 0 n (%) | Patients with serious drug-related AE [6, 8]: 0 n (%) | MTD ([6]; MK-5108 MT, doses up to 1800 mg Q12hr): not established | tolerability ([6]; MT, doses up to 1800 mg Q12hr (3600 mg/day)): generally well tolerated | patients experiencing a DLT ([6]; Panel 1 (MT)): no patients | patients with a Grade 3 or 4 drug-related AE ([6]; Panel 1 (MT)): No patients | AEs (all grades and doses) by SOC: General disorders and administration site conditions ([6]; Panel 1 (MT), 11/14): 78.6% | AEs (all grades and doses) by SOC: Gastrointestinal disorders ([6]; Panel 1 (MT), 12/14): 85.7% | Drug-related AEs by SOC: Blood and lymphatic system disorders ([6]; Panel 1: MK-5108 MT (N = 14)): 4 (28.6) n (%) | Drug-related AEs by SOC: Gastrointestinal disorders ([6]; Panel 1: MK-5108 MT (N = 14)): 7 (50.0) n (%) | Drug-related AEs by SOC: General disorders and administration site conditions ([6]; Panel 1: MK-5108 MT (N = 14)): 7 (50.0) n (%) | Drug-related AEs by SOC: Infections and infestations ([6]; Panel 1: MK-5108 MT (N = 14)): 0 (0.0) n (%) | Drug-related AEs by SOC: Investigations ([6]; Panel 1: MK-5108 MT (N = 14)): 2 (14.3) n (%) | Drug-related AEs by SOC: Metabolism and nutrition disorders ([6]; Panel 1: MK-5108 MT (N = 14)): 2 (14.3) n (%) | Drug-related AEs by SOC: Musculoskeletal and connective tissue disorders ([6]; Panel 1: MK-5108 MT (N = 14)): 1 (7.1) n (%) | Drug-related AEs by SOC: Nervous system disorders ([6]; Panel 1: MK-5108 MT (N = 14)): 3 (21.4) n (%) | Drug-related AEs by SOC: Respiratory, thoracic and mediastinal disorders ([6]; Panel 1: MK-5108 MT (N = 14)): 1 (7.1) n (%) | Drug-related AEs by SOC: Skin and subcutaneous tissue disorders ([6]; Panel 1: MK-5108 MT (N = 14)): 1 (7.1) n (%) | Drug-related AEs by SOC: Vascular disorders ([6]; Panel 1: MK-5108 MT (N = 14)): 0 (0.0) n (%) | Patients with drug-related AEs, highest grade: Grade 1 ([6]; Panel 1: MK-5108 MT (N = 14)): 3 (21.4) n (%)
